According to article PMC4306484 (ACS Chemical Neuroscience, 2014):
Marks after values point to notes of the source that are not given here. Each block holds one molecule with its values, some of them ahead of it.

Columns and labels:
SC-CA1 synapse = assay: Extracellular field potential recordings; set-up: species or system C57BL6/J mice; settings: for effect on fEPSP slope: agonist alone: 3 μM LSP1-2111, 1 μM DCPG or 30 μM LSP4-2022
Summary of the method: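 Coronal hippocampal slices (400 μm) from six-week-old male mice anesthetized with isoflurane, cut in ice-cold sucrose solution. Slices recovered in NMDG-HEPES (15 min, 32 °C), then in ACSF (≥1 h, RT), and were perfused with 32 °C ACSF. CA1 stratum radiatum recordings used paired pulses (100 μs, 20 ms apart, 0.05 Hz). After 10 min baseline, drugs in ACSF were given for 5 or 10 min; PAM was preapplied 5 min, then coapplied with agonist. Slopes from three sweeps were averaged and normalized to predrug baseline. Paired-pulse ratio was second/first slope. N = 3–4; mean ± SEM.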

rat mGlu8 [1] = biological target: T1, rat mGlu8 (Rattus norvegicus, UniProt P70579); assay: Calcium mobilization assay, rat mGlu8/Gα15/HEK cells; type: cell-based; settings: for Kb / log α (affinity cooperativity) / log β (efficacy cooperativity) / log τB / α / β / τB: calcium assay
human mGlu4 = human mGlu4 (Homo sapiens, UniProt Q14833); assay: Calcium mobilization assay, human mGlu4/Gqi5/CHO cells; type: cell-based; settings: for Kb / log α (affinity cooperativity) / log β (efficacy cooperativity) / α / β: calcium assay
mGlu4 = mGlu4 (Rattus norvegicus, UniProt P31423); assay: Thallium flux assay, cells expressing mGlu4 and GIRK1/2; type: cell-based; settings: GIRK assay
rat mGlu2 = rat mGlu2 (Rattus norvegicus, UniProt P31421); assay: Fold-shift assay in rat mGlu2/Gα15-expressing cells; type: cell-based; settings: listed as VU0155094
rat mGlu8 [2] = biological target: T1, rat mGlu8; assay: Thallium flux assay, HEK293 cells expressing rat mGlu8 and GIRK1/2 channels; type: cell-based
rat mGlu7 = rat mGlu7 (Rattus norvegicus, UniProt P35400); assay: Calcium mobilization assay, rat mGlu7/Gα15/HEK cells; type: cell-based; settings: for Kb / log α (affinity cooperativity) / log β (efficacy cooperativity) / log τB / α / β / τB: calcium assay
Chain of rat mGlu7 (P35400 35-915): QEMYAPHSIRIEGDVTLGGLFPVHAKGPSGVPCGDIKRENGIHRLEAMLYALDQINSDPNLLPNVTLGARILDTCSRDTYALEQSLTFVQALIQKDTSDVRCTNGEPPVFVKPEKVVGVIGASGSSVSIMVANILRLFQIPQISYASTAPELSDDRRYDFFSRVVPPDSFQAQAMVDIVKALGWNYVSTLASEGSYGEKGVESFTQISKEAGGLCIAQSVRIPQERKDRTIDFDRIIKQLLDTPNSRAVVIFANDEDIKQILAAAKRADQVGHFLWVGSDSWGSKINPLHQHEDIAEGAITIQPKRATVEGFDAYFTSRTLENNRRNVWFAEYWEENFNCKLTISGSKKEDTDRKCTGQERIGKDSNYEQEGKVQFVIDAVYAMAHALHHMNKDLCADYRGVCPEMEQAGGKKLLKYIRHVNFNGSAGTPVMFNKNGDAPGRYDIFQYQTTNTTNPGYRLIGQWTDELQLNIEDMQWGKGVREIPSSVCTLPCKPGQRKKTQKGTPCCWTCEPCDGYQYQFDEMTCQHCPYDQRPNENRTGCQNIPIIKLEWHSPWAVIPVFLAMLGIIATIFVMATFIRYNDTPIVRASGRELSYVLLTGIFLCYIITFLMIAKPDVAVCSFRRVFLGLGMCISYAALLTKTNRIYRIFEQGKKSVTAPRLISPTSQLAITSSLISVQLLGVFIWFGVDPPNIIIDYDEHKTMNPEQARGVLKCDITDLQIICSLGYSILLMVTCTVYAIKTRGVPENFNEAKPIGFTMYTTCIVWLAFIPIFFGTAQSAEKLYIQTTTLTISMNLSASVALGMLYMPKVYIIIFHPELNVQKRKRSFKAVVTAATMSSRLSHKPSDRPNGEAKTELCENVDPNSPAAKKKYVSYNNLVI

Chain of mGlu4 (P31423 33-912): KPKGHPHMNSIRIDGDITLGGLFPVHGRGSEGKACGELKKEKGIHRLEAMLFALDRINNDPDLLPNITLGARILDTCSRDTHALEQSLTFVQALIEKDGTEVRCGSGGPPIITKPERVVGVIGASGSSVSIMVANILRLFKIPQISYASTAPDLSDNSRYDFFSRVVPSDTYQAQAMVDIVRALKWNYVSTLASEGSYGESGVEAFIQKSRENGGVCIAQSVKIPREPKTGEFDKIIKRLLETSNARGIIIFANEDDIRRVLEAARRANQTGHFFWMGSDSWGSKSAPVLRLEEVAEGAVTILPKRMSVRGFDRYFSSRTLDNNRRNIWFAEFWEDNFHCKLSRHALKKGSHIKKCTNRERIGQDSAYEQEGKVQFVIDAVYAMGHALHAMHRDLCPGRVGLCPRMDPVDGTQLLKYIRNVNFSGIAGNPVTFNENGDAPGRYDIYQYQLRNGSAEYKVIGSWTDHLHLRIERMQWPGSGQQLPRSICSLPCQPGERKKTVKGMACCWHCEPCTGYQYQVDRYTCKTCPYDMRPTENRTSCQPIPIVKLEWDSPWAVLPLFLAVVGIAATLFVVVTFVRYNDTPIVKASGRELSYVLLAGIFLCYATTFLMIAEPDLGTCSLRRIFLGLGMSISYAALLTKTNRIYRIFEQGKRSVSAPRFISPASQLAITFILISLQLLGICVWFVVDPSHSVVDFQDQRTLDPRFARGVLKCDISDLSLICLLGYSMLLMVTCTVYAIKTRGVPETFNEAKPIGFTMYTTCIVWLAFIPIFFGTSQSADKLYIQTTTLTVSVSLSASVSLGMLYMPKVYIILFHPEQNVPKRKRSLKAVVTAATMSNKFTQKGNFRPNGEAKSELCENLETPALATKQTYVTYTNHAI
T1 sequence (P70579 34-908): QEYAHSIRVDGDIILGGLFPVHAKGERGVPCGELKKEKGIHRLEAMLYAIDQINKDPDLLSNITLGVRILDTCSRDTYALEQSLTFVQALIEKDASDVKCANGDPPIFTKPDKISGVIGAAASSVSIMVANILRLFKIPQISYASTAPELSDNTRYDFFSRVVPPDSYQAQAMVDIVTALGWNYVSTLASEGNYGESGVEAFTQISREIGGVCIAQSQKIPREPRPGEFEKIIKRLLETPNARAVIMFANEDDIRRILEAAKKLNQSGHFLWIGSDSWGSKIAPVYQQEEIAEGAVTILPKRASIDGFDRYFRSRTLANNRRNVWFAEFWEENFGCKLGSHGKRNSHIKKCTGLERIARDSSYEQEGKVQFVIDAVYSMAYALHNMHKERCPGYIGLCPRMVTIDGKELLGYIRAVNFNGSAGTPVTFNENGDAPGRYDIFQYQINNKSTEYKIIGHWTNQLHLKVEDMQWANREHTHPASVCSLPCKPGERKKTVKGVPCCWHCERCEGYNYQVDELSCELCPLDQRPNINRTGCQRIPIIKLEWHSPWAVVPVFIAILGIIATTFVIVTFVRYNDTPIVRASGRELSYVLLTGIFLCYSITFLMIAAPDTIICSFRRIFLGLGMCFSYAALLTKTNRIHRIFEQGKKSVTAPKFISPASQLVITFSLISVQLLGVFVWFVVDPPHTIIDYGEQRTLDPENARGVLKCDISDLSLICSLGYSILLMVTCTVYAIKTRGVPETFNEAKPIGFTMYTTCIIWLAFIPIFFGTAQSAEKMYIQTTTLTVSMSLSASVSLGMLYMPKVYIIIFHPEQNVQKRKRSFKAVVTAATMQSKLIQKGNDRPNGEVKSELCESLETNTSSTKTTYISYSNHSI
Chain of human mGlu4 (Q14833 33-912): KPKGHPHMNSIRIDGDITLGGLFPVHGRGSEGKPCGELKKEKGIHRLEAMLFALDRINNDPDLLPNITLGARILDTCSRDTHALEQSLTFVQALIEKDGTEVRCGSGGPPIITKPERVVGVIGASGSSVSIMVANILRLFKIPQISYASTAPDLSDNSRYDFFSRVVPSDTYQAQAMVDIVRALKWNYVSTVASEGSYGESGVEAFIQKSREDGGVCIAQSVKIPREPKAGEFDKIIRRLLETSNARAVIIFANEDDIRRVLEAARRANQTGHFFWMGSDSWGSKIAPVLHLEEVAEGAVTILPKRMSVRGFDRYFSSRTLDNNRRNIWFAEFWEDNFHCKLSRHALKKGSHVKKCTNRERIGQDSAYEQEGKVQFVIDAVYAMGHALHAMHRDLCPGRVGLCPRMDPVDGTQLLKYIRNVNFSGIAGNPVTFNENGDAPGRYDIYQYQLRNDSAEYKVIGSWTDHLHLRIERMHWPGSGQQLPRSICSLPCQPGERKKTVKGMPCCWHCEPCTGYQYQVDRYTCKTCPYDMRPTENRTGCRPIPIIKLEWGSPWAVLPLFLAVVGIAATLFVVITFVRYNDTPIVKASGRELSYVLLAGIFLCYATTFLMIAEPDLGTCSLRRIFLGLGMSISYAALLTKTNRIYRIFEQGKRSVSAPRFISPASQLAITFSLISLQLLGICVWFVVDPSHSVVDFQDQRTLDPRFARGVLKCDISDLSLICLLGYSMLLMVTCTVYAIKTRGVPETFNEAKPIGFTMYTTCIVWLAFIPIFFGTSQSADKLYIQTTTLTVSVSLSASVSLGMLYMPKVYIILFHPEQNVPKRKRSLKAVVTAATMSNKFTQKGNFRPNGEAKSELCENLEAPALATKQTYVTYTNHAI
Chain of rat mGlu2 (P31421 19-872): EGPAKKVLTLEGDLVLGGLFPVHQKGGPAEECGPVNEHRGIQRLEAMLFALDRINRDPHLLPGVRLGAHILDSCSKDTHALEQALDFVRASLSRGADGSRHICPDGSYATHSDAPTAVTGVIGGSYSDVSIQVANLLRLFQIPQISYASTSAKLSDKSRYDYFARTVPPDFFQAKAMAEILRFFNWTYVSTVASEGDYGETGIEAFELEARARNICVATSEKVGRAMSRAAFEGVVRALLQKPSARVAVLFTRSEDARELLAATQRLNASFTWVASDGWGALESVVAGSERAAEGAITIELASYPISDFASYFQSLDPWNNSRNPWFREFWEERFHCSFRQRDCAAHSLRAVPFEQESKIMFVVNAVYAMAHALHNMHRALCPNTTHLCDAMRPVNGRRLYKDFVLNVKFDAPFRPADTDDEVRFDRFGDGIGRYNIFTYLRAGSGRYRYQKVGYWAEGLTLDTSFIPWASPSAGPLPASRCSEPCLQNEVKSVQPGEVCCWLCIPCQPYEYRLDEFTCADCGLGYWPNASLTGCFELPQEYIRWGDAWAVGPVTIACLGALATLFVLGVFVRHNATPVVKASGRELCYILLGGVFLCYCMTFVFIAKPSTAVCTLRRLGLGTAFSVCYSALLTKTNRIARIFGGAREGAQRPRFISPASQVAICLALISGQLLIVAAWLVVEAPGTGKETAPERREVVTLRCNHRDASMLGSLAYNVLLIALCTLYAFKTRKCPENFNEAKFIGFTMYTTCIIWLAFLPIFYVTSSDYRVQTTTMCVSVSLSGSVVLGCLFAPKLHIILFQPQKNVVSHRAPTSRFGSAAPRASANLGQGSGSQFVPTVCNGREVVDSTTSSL

SMILES: COc1cc(C(O)P(=O)(O)CC[C@H](N)C(=O)O)cc([N+](=O)[O-])c1O (stereo partly drawn) [LSP1-2111, (2S)-2-amino-4-[hydroxy[hydroxy(4-hydroxy-3-methoxy-5-nitro-phenyl)methyl]phosphoryl]butanoic acid]
- effect on fEPSP slope (SC-CA1 synapse): has no effect on fEPSP slope

SMILES: N[C@H](C(=O)O)c1ccc(C(=O)O)c(C(=O)O)c1 [DCPG, (S)-3,4-dicarboxyphenylglycine]
- effect on fEPSP slope (SC-CA1 synapse): has no effect on fEPSP slope

Further lines, with some results ahead:

- fold lower affinity compared to glutamate (rat mGlu8 [1]; calcium): 10 fold
- Fold ΔpKA vs. Glu (fold higher affinity than glutamate) (human mGlu4; calcium): 9 fold
SMILES: N[C@@H](CCP(=O)(O)C(O)c1ccc(OCC(=O)O)cc1)C(=O)O (stereo partly drawn) [LSP4-2022, (2S)-2-amino-4-(((4-(carboxymethoxy)phenyl)(hydroxy)methyl)(hydroxy)phosphoryl)butanoic acid, reference compound]
- effect on paired-pulse ratio (SC-CA1 synapse; 30 μM LSP4-2022 alone): causes an increase in paired-pulse ratio
- effect on fEPSP slope (SC-CA1 synapse): causes a decrease in the fEPSP slope

- log αβ (combined cooperativity) (mGlu4; agonist Glu): 0.54 ± 0.06 ^i
- αβ (mGlu4; agonist Glu): 3.5
- log αβ (combined cooperativity) (mGlu4; agonist L-AP4): 0.58 ± 0.04 ^j
- αβ (mGlu4; agonist L-AP4): 3.8
- log αβ (combined cooperativity) (mGlu4; agonist LSP4-2022): 0.54 ± 0.003 ^k
- αβ (mGlu4; agonist LSP4-2022): 3.5
- Kb (mGlu4; agonist Glu): 0.306 µM
- Kb (mGlu4; agonist L-AP4): 0.304 µM
- Kb (mGlu4; agonist LSP4-2022): 0.268 µM
SMILES: O=C(Nc1ccc(Oc2ccc(Cl)cn2)c(Cl)c1)c1ccccn1 [Compound 20, N-(3-chloro-4-((5-chloropyridin-2-yl)oxy)phenyl)picolinamide]

- shift of glutamate concentration-response (PAM or NAM activity) at mGlu2 (rat mGlu2): inactive
- EC50 (rat mGlu8 [2]): 1.62 µM
- agonist activity in the absence of glutamate (rat mGlu8 [2]): did not exhibit agonist activity
- Kb (rat mGlu7; KB, agonist LSP4-2022): 8 µM
- fold greater modulator affinity with L-AP4 than with glutamate as agonist (rat mGlu7; calcium): 4 fold
- log α (affinity cooperativity) (rat mGlu7; agonist Glu): 0.58 ± 0.13
- log β (efficacy cooperativity) (rat mGlu7; agonist Glu): 0.68 ± 0.12 ^g ^h
- log τB (rat mGlu7; agonist Glu): –0.17 ± 0.03
- α (rat mGlu7; agonist Glu): 3.8
- β (rat mGlu7; agonist Glu): 4.8
- τB (rat mGlu7; agonist Glu): 0.81
- log α (affinity cooperativity) (rat mGlu7; agonist L-AP4): 0.39 ± 0.21
- log β (efficacy cooperativity) (rat mGlu7; agonist L-AP4): 0.07 ± 0.03 ^g ^i
- log τB (rat mGlu7; agonist L-AP4): –0.09 ± 0.04
- α (rat mGlu7; agonist L-AP4): 2.4
- β (rat mGlu7; agonist L-AP4): 1.2
- log α (affinity cooperativity) (rat mGlu7; agonist LSP4-2022): 0.82 ± 0.26 ^l
- log β (efficacy cooperativity) (rat mGlu7; agonist LSP4-2022): –0.10 ± 0.10 ^g ^j
- log τB (rat mGlu7; agonist LSP4-2022): –0.22 ± 0.06
- α (rat mGlu7; agonist LSP4-2022): 6.6
- β (rat mGlu7; agonist LSP4-2022): 0.8
- τB (rat mGlu7; agonist LSP4-2022): 0.61
- Kb (rat mGlu7; pKB, agonist Glu, eq 2): 17 µM
- Kb (rat mGlu7; pKB, agonist L-AP4, eq 2): 4.17 µM
- Kb (rat mGlu8 [1]; agonist Glu): 8.6 µM
- Kb (rat mGlu8 [1]; agonist L-AP4): 14.7 µM
- Kb (rat mGlu8 [1]; agonist LSP4-2022): 14 µM
- log α (affinity cooperativity) (rat mGlu8 [1]; agonist Glu): 0.61 ± 0.39
- log β (efficacy cooperativity) (rat mGlu8 [1]; agonist Glu): 0.08 ± 0.02 ^h
- log τB (rat mGlu8 [1]; agonist Glu): –0.12 ± 0.03
- α (rat mGlu8 [1]; agonist Glu): 4.1
- β (rat mGlu8 [1]; agonist Glu): 1.2
- τB (rat mGlu8 [1]; agonist Glu): 0.75
- log α (affinity cooperativity) (rat mGlu8 [1]; agonist L-AP4): 0.92 ± 0.08 ^k
- log β (efficacy cooperativity) (rat mGlu8 [1]; agonist L-AP4): 0.05 ± 0.03 ^i
- log τB (rat mGlu8 [1]; agonist L-AP4): –0.14 ± 0.04
- α (rat mGlu8 [1]; agonist L-AP4): 8.3
- β (rat mGlu8 [1]; agonist L-AP4): 1.1
- τB (rat mGlu8 [1]; agonist L-AP4): 0.73
- log α (affinity cooperativity) (rat mGlu8 [1]; agonist LSP4-2022): 0.93 ± 0.06 ^l
- log β (efficacy cooperativity) (rat mGlu8 [1]; agonist LSP4-2022): 0.05 ± 0.06 ^j
- log τB (rat mGlu8 [1]; agonist LSP4-2022): –0.10 ± 0.06
- α (rat mGlu8 [1]; agonist LSP4-2022): 8.6
- β (rat mGlu8 [1]; agonist LSP4-2022): 1.1
- τB (rat mGlu8 [1]; agonist LSP4-2022): 0.80
- Kb (human mGlu4; KB, agonist Glu): 13.3 µM
- Kb (human mGlu4; KB, agonist L-AP4): 13.2 µM
- Kb (human mGlu4; KB, agonist LSP4-2022): 10.6 µM
- log α (affinity cooperativity) (human mGlu4; agonist Glu): 0.28 ± 0.07
- log β (efficacy cooperativity) (human mGlu4; agonist Glu): 0.16 ± 0.08 ^f ^h
- α (human mGlu4; agonist Glu): 1.9
- β (human mGlu4; agonist Glu): 1.4
- log α (affinity cooperativity) (human mGlu4; agonist L-AP4): –0.15 ± 0.30 ^k
- log β (efficacy cooperativity) (human mGlu4; agonist L-AP4): 0.67 ± 0.27 ^f ^i
- α (human mGlu4; agonist L-AP4): 0.71
- β (human mGlu4; agonist L-AP4): 4.7
- log α (affinity cooperativity) (human mGlu4; agonist LSP4-2022): 0.17 ± 0.13 ^l
- log β (efficacy cooperativity) (human mGlu4; agonist LSP4-2022): 0.33 ± 0.07 ^j
- α (human mGlu4; agonist LSP4-2022): 1.5
- β (human mGlu4; agonist LSP4-2022): 2.1
- Kb (human mGlu4; pKB, agonist L-AP4, eq 2): 13.2 µM
SMILES: COC(=O)c1ccc(-n2c(C)cc(C(=O)CSc3ccc(NC(C)=O)cc3)c2C)cc1 [Compound 1, methyl 4-(3-(2-((4-acetamidophenyl)thio)acetyl)-2,5-dimethyl-1H-pyrrol-1-yl)benzoate]
- effect on paired-pulse ratio (SC-CA1 synapse; PAM and LSP4-2022 applied together): increases the paired-pulse ratio
